Molecular target: T1, Corticotropin-releasing factor receptor 1 (Rattus norvegicus, UniProt P35353)
T1 sequence (P35353 whole entry): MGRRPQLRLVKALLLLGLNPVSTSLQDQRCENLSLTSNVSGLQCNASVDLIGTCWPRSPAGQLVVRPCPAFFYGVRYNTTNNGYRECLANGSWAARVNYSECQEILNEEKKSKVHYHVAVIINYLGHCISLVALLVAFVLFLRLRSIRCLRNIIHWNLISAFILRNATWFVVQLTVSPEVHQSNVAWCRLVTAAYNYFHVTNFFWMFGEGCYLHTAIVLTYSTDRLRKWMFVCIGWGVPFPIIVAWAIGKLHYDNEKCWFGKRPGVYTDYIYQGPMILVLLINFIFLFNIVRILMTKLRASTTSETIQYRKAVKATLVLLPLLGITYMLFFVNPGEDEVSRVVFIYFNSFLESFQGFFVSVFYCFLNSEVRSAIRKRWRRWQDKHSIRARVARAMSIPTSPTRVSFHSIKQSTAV
Test: Displacement of [125I]Tyr-ovine-CRF from CRF1 receptor in rat frontal cortex homogenate by gamma counting
Format: tissue-based
Summary of the method: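 Washed homogenates of frozen rat frontal cortex (CRF1, 25 μg/well) or porcine choroid plexus (CRF2, 10 μg/well) in 50 mM Hepes pH 7.0, 10 mM MgCl2, 2 mM EGTA, protease inhibitors, 0.005% Triton X-100. Ligand 150 pM 125I-ovine-CRF (CRF1) or 100 pM 125I-sauvagine (CRF2). Incubation 2 h at 21 °C, then filtration and gamma counting. Nonspecific binding: 1 μM CRF1 reference antagonist or 1 μM α-helical CRF(9-41). IC50 from 5- or 10-point curves by nonlinear regression.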

SMILES | IC50 [nM]
CC[C@H](C1CC1)n1cc(Cl)nc(Nc2c(C)cccc2Cl)c1=O | 9.3
COc1ccc(Nc2nccn([C@H](C)C3CC3)c2=O)c(C(F)(F)F)n1 | 150
COc1cc(Cl)c2c(c1)CCN2c1nc(Cl)cn([C@H](C)C2CC2)c1=O | 0.62
COc1ccc(Nc2nc(Br)cn([C@H](C)C3CC3)c2=O)c(C(F)(F)F)n1 | 1.2
COc1cc(Cl)c(Nc2nc(Cl)cn([C@H](C)C3CC3)c2=O)c(Cl)c1 | 1.1
COc1cc(Br)c2c(c1)CCN2c1nc(Cl)cn([C@H](C)C2CC2)c1=O | 0.94
C[C@H](C1CC1)n1cc(Cl)nc(Nc2c(Cl)cc(C#N)cc2Cl)c1=O | 2.4
CC[C@H](C1CC1)n1cc(Cl)nc(Nc2c(C)cc(Cl)cc2Cl)c1=O | 0.53
C[C@@H](C1CC1)n1cc(Cl)nc(Nc2c(Cl)cc(C#N)cc2Cl)c1=O | 6.3
CCC(CC)n1cc(Cl)nc(Nc2cc(C)c(OC)cc2C)c1=O | 0.8
CC[C@H](C1CC1)n1cc(Cl)nc(Nc2cc(C)c(C)cc2C)c1=O | 2.4
COc1ccc(Nc2nc(Cl)cn([C@H](C)C3CC3)c2=O)c(C(F)(F)F)n1 | 1.8
COCC(COC)n1cc(Cl)nc(Nc2cc(C)c(OC)cc2C)c1=O | 2.1

— ChEMBL document CHEMBL1158468, “Synthesis, structure-activity relationships, and in vivo evaluation of N3-phenylpyrazinones as novel corticotropin-releasing factor-1 (CRF1) receptor antagonists” (J Med Chem, 2009)
